Assay results taken from ChEMBL document CHEMBL1240400, “Comparative in vitro activities of nemonoxacin (TG-873870), a novel nonfluorinated quinolone, and other quinolones against clinical isolates” (2010).

Key:
Type in all cases: functional
[1] = test system: Klebsiella pneumoniae; assay: Antibacterial activity against Klebsiella pneumoniae by broth dilution method
Summary of the method: (§1)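 Broth microdilution per CLSI in panels spanning a dilution range of each agent. Cation-adjusted Mueller-Hinton broth, final inoculum 5 × 10^5 CFU/ml from a 0.5 McFarland suspension. Incubated overnight at 35°C in ambient air, with quality control strains in each run. MIC reported; values at or below the lowest concentration tested are given as that concentration.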

[2] = test system: Enterobacter cloacae; assay: Antibacterial activity against Enterobacter cloacae by broth dilution method
[3] = test system: Proteus mirabilis; assay: Antibacterial activity against Proteus mirabilis by broth dilution method
[4] = test system: Citrobacter freundii; assay: Antibacterial activity against Citrobacter freundii by broth dilution method; summary of the method: as §1
[5] = test system: Acinetobacter baumannii; assay: Antibacterial activity against Acinetobacter baumannii by broth dilution method; summary of the method: as §1
[6] = test system: Haemophilus influenzae; assay: Antibacterial activity against Haemophilus influenzae by broth dilution method
Summary of the method: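 Broth microdilution per CLSI using Haemophilus Test Medium broth, seeded from a 0.5 McFarland suspension. Incubated overnight at 35°C in ambient air, with quality control strains in each run. MIC read against a tested dilution range; values at the low limit are given as the lowest concentration.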

[7] = test system: Escherichia coli; assay: Antibacterial activity against ciprofloxacin resistant Escherichia coli by broth dilution method
Summary of the method: (§2)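 Clinical isolates tested by CLSI broth microdilution in panels holding serial twofold drug dilutions in cation-adjusted Mueller-Hinton broth. Final inoculum 5 × 10^5 CFU/ml was made from a 0.5 McFarland suspension. Plates were incubated overnight at 35°C in ambient air, and the MIC was read as the lowest concentration inhibiting growth. Quality control strains were included in each run.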

[8] = test system: Escherichia coli; assay: Antibacterial activity against ciprofloxacin susceptible Escherichia coli by broth dilution method; summary of the method: as §1
[9] = test system: Pseudomonas aeruginosa; assay: Antibacterial activity against Pseudomonas aeruginosa by broth dilution method
[10] = test system: Staphylococcus aureus; assay: Antibacterial activity against methicillin susceptible Staphylococcus aureus by broth dilution method
[11] = test system: Staphylococcus aureus; assay: Antibacterial activity against ciprofloxacin susceptible and methicillin resistant Staphylococcus aureus by broth dilution method; summary of the method: as §2
[12] = test system: Staphylococcus aureus; assay: Antibacterial activity against ciprofloxacin and methicillin resistant Staphylococcus aureus by broth dilution method; summary of the method: as §2
[13] = test system: Staphylococcus; assay: Antibacterial activity against methicillin resistant coagulase negative Staphylococcus by broth dilution method
[14] = test system: Staphylococcus epidermidis; assay: Antibacterial activity against methicillin resistant coagulase negative Staphylococcus epidermidis by broth dilution method
[15] = test system: Streptococcus pneumoniae; assay: Antibacterial activity against Levofloxacin susceptible Streptococcus pneumoniae by broth dilution method
Summary of the method: (§3)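 Streptococcus pneumoniae clinical isolates tested by CLSI broth microdilution. A 0.5 McFarland suspension was diluted into Mueller-Hinton broth with 3% lysed horse blood, then tested against serial drug dilutions. Plates were incubated overnight at 35°C in ambient air, and the MIC was read as the lowest inhibitory concentration. Quality control strains were included in each run.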

[16] = test system: Streptococcus pneumoniae; assay: Antibacterial activity against Levofloxacin resistant Streptococcus pneumoniae by broth dilution method; summary of the method: as §3
[17] = test system: Streptococcus pyogenes; assay: Antibacterial activity against Streptococcus pyogenes by broth dilution method
Summary of the method: (§4)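 Streptococci were tested by CLSI broth microdilution in Mueller-Hinton broth with 3% lysed horse blood, seeded from a 0.5 McFarland suspension. Incubated overnight at 35°C in ambient air, with quality control strains in each run. MIC taken over a per-agent dilution range.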

[18] = test system: Streptococcus agalactiae; assay: Antibacterial activity against Streptococcus agalactiae by broth dilution method; summary of the method: as §4
[19] = test system: Streptococcus viridans; assay: Antibacterial activity against Streptococcus viridans by broth dilution method; summary of the method: as §4
[20] = test system: Enterococcus faecalis; assay: Antibacterial activity against Enterococcus faecalis by broth dilution method
[21] = test system: Enterococcus faecalis; assay: Antibacterial activity against vancomycin resistant Enterococcus faecalis by broth dilution method
[22] = test system: Enterococcus faecium; assay: Antibacterial activity against Enterococcus faecium by broth dilution method; summary of the method: as §2
[23] = test system: Enterococcus faecium; assay: Antibacterial activity against vancomycin resistant Enterococcus faecium by broth dilution method; summary of the method: as §2

C[C@@H](O)[C@H]1C(=O)N2C(C(=O)O)=C(SCCNC=N)C[C@H]12 [IMIPENEM ANHYDROUS]
8 µg/mL: MIC90 [3]
> 32 µg/mL: MIC90 [5]
1 µg/mL: MIC50 [2] | MIC50 [4] | MIC50 [6]
4 µg/mL: MIC90 [1] | MIC90 [2] | MIC90 [6]
0.5 µg/mL: MIC50 [1]
2 µg/mL: MIC50 [3] | MIC90 [4] | MIC50 [5]

CCN1CCN(C(=O)N[C@@H](C(=O)N[C@@H]2C(=O)N3[C@@H]2SC(C)(C)[C@@H]3C(=O)O)c2ccccc2)C(=O)C1=O [PIPERACILLIN]
16 µg/mL: MIC50 [4]
2 µg/mL: MIC [7]
128 µg/mL: MIC50 [9]
0.5 µg/mL: MIC90 [7]
> 128 µg/mL: MIC50 [8] | MIC90 [8] | MIC50 [1] | MIC90 [1] | MIC50 [2] | MIC90 [2] | MIC90 [3] | MIC90 [4] | MIC50 [5] | MIC90 [5] | MIC90 [9]
32 µg/mL: MIC50 [3]

CO/N=C(\C(=O)N[C@@H]1C(=O)N2C(C(=O)[O-])=C(C[N+]3(C)CCCC3)CS[C@H]12)c1csc(N)n1
> 8 µg/mL: MIC90 [4] | MIC50 [5] | MIC90 [5] | MIC50 [9] | MIC90 [9]
8 µg/mL: MIC90 [3]
0.5 µg/mL: MIC90 [6]
0.25 µg/mL: MIC50 [6]
≤ 0.06 µg/mL: MIC50 [3] | MIC50 [4]

CO/N=C(\C(=O)N[C@@H]1C(=O)N2C(C(=O)O)=C(CSc3nc(=O)c(O)nn3C)CS[C@H]12)c1csc(N)n1 [CEFTRIAXONE]
> 8 µg/mL: MIC50 [11] | MIC90 [11] | MIC50 [12] | MIC90 [12] | MIC50 [13] | MIC90 [13] | MIC50 [14] | MIC90 [14] | MIC50 [7] | MIC90 [8] | MIC50 [1] | MIC90 [1] | MIC50 [2] | MIC90 [2] | MIC90 [3] | MIC90 [4] | MIC50 [5] | MIC90 [5] | MIC [9] | MIC50 [9] | MIC90 [9]
≤ 0.06 µg/mL: MIC [17] | MIC50 [17] | MIC90 [17] | MIC50 [18]
0.06 µg/mL: MIC50 [8]
≤ 0.03 µg/mL: MIC50 [3] | MIC50 [6] | MIC90 [6]
0.5 µg/mL: MIC90 [19]
0.12 µg/mL: MIC90 [18]
2 µg/mL: MIC90 [15] | MIC90 [16]
1 µg/mL: MIC50 [15] | MIC50 [16]
0.25 µg/mL: MIC50 [4] | MIC50 [19]
64 µg/mL: MIC90 [7]
4 µg/mL: MIC50 [10] | MIC90 [10]

CC(C)(O/N=C(\C(=O)N[C@@H]1C(=O)N2C(C(=O)[O-])=C(C[n+]3ccccc3)CS[C@H]12)c1csc(N)n1)C(=O)O [CEFTAZIDIME]
128 µg/mL: MIC50 [2]
> 128 µg/mL: MIC90 [1] | MIC90 [2] | MIC90 [5] | MIC90 [9]
64 µg/mL: MIC90 [4] | MIC50 [5]
16 µg/mL: MIC90 [8] | MIC50 [1]
32 µg/mL: MIC50 [9]
≤ 1 µg/mL: MIC50 [3] | MIC90 [3] | MIC50 [4] | MIC [6] | MIC50 [6] | MIC90 [6]
1 µg/mL: MIC [8] | MIC50 [8]

CN[C@H](CC(C)C)C(=O)N[C@H]1C(=O)N[C@@H](CC(N)=O)C(=O)N[C@H]2C(=O)N[C@H]3C(=O)N[C@H](C(=O)N[C@H](C(=O)O)c4cc(O)cc(O)c4-c4cc3ccc4O)[C@H](O)c3ccc(c(Cl)c3)Oc3cc2cc(c3O[C@@H]2O[C@H](CO)[C@@H](O)[C@H](O)[C@H]2O[C@H]2C[C@](C)(N)[C@H](O)[C@H](C)O2)Oc2ccc(cc2Cl)[C@H]1O [VANCOMYCIN]
0.5 µg/mL: MIC50 [15] | MIC90 [15] | MIC50 [16] | MIC90 [16] | MIC50 [17] | MIC90 [17] | MIC [18] | MIC50 [18] | MIC [19] | MIC50 [19]
8 µg/mL: MIC50 [22] | MIC50 [23]
> 16 µg/mL: MIC90 [20] | MIC90 [21] | MIC90 [22] | MIC90 [23]
2 µg/mL: MIC50 [12] | MIC90 [12] | MIC50 [13] | MIC90 [13] | MIC50 [14] | MIC90 [14] | MIC50 [20] | MIC50 [21]
1 µg/mL: MIC50 [10] | MIC90 [10] | MIC50 [11] | MIC90 [11] | MIC90 [18] | MIC90 [19]

CC(=O)NC[C@H]1CN(c2ccc(N3CCOCC3)c(F)c2)C(=O)O1 [LINEZOLID]
1 µg/mL: MIC50 [13] | MIC50 [14] | MIC50 [20] | MIC50 [21] | MIC50 [15] | MIC90 [15] | MIC50 [16] | MIC90 [16] | MIC50 [17] | MIC90 [17] | MIC [18] | MIC50 [18] | MIC90 [18] | MIC50 [19]
2 µg/mL: MIC50 [10] | MIC90 [10] | MIC50 [11] | MIC90 [11] | MIC50 [12] | MIC90 [12] | MIC90 [13] | MIC90 [14] | MIC90 [20] | MIC90 [21] | MIC50 [22] | MIC90 [22] | MIC50 [23] | MIC90 [23] | MIC90 [19]

Cc1onc(-c2ccccc2)c1C(=O)N[C@@H]1C(=O)N2[C@@H]1SC(C)(C)[C@@H]2C(=O)O [OXACILLIN]
0.5 µg/mL: MIC50 [10]
1 µg/mL: MIC90 [10]
> 8 µg/mL: MIC50 [11] | MIC90 [11] | MIC [12] | MIC50 [12] | MIC90 [12] | MIC50 [13] | MIC90 [13] | MIC50 [14] | MIC90 [14]
